Bioassay records from PubChem BioAssay.
Only some compounds are listed: those with a hit (about 4.6% of all), similar ones and a draw of the others.
TAAR1 antagonist – human TAAR1 antagonists, primary screen, Fluo-8 calcium fluorescence, CHO RD-HGA16 cells; antagonist; inhibition, % at 3 µM; hit rate 1.5% among 360,000; AID 624466, 2012;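 active = inhibition above a per-plate cutoff, the mean inhibition of test compounds on that plate plus 3 SD, cut at about 49% in these data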;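 also: 0% = DMSO plus EC80 beta-PEA response and 100% = DMSO alone without agonist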
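System: CHO RD-HGA16 cells bearing hTAAR1. Reagent: EC80 β-phenethylamine stimulus. Schedule: seeding 17-24 h prior, 75-min 37 °C, 30-min RT dye loading. Signal: Fluo-8 intracellular calcium dye fluorescence, real-time kinetic reads. Read-out: % inhibition from peak post-agonist over basal fluorescence ratio. Benchmarks: vehicle wells and EC80 agonist wells. Replicates: n of 1.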
OX1R antag-1 – OX1R (HCRTR1) antagonists, primary screen, fluorescence, CHO/OX1R cells, Fluo-8 calcium, orexin A; Fluo-8 calcium fluorescence; inhibition, % at 5 µM; hit rate 0.43% among 330,000; AID 434989, 2010;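 active = inhibition above its plate's threshold, mean inhibition of all tested compounds on the plate plus 3 SD, cut at about 37% in these data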;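 also: 0% = orexin A challenge wells and 100% = SB-334867-A antagonist wells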
Target sequence (O43613 whole entry, looked up): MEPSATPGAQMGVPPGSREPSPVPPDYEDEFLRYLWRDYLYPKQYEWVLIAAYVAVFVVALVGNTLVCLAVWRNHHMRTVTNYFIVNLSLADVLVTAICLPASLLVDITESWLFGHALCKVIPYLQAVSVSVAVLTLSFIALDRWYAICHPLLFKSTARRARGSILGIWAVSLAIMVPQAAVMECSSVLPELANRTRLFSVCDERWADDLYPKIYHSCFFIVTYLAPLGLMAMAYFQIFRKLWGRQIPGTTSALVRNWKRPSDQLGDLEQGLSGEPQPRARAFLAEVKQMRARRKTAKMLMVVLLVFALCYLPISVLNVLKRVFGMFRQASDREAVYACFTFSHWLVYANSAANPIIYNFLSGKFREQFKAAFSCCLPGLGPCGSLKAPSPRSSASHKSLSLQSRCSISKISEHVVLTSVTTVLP
TAAR1 ag – human TAAR1 agonists, primary screen, Fluo-8 calcium fluorescence, CHO RD-HGA16 cells; vehicle wells 0%, saturating PEA agonist 100%; activation, % at 3 µM; hit rate 0.99% among 360,000; AID 624467, 2012;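 active = activation above the mean activation of all test compounds in the run plus 3 SD, cut at about 38% in these data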
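Test system: RD-HGA16 (CHO) cells co-expressing Gα16 and hTAAR1; dosing: one-point dosing at 3 µM (nominal); timing: 17-24 h seeding, 75 min 37 °C dye, 30 min RT; signal: kinetic Fluo-8 calcium fluorescence; read-out basis: % activation relative to PEA EC100 response; controls: DMSO and PEA EC100; replicates: n 1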
CHO parental Ca – ATP-evoked calcium signal inhibitors, parental CHO, primary screen, counter-screen for OX1R antagonist project, cell-based, fluorescence, Fluo-8 calcium dye | inhibition, % at 5.6 µM | hit rate 0.63% among 330,000 | parental CHO-K1, ATP-induced calcium, Fluo-8 fluorescence | AID 463079, 2010;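 active = inhibition above that plate's mean sample inhibition plus 3 SD, cut at about 26% in these data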;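 also: 0% = ATP-challenged DMSO wells and 100% = DMSO wells without ATP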
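Material: Parental CHO cells | Reagent: ATP | Compound dosing: Single nominal dose of 5.6 µM per compound | Detection: Intracellular calcium via Fluo-8 no-wash fluorescent dye | Read-out: % inhibition of ATP-induced calcium mobilization | Benchmarks: Low control ATP plus DMSO, high control DMSO only | Replicates: Singlicate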
GPR7 antagonist – GPR7 receptor antagonists, primary screen, cell-based, fluorescence, single concentration | inhibition, % at 4.4 µM | hit rate 1.1% among 290,000 | GPR7-expressing cells, fluorescence antagonist assay; in the data active = inhibition above about 16%, passing the limit was not always enough;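 also: cells stimulated with the agonist NPW; 0% = agonist with vehicle and 100% = vehicle without agonist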
OX1R antag-2 – antagonists of human orexin 1 receptor (OX1R); Orexin/Hypocretin receptor type 1 (Homo sapiens), O43613; AID 485270, 2010; inhibition, % at 6.6 µM; hit rate 1.8% among 330,000; OX1R-expressing cells, FRET antagonist read-out; in the data active = inhibition mostly above about 38%, no sharp cut-off; inactive = mostly below about 40%;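 also: 0% = agonist challenge alone and 100% = reference antagonist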
Starred values were filed as active, the others as inactive; · = no result shown.

SMILES	TAAR1 antagonist	OX1R antag-1	TAAR1 ag	CHO parental Ca	GPR7 antagonist	OX1R antag-2
COc1ccc(CCNC(=O)CCOc2ccc(C)cc2)cc1OC	-16	-18	-1	-5	-8	17
O=Nc1c(O)n(Cc2ccc(Cl)c(Cl)c2)c2ccccc12	-9	-4	11	38*	-9	21
CN(C)CCNC(=O)c1cccc(-c2cnc3c(NC=O)cc(-c4cccs4)cn23)c1	3	·	1	·	·	·
COc1ccc(CNC(=O)CN2C(=O)c3ccccc3C2=O)cc1	-1	-21	-1	-10	-3	-3
NC(COCc1ccccc1)c1csc(Nc2ccc(C(=O)c3ccccc3)cc2)n1 (stereo unspecified)	43	·	50*	·	·	·
COc1ccc(C(=O)O)cc1S(=O)(=O)NC(C)C12CC3CC(CC(C3)C1)C2 (stereo unspecified)	13	45*	7	34*	·	2
CCOC(=O)N1CCC(C(=O)NNC(=O)c2ccc(Cl)cc2Cl)CC1	-20	-8	2	-3	0	-3
Cn1cc(S(=O)(=O)N2CCc3ccccc32)cc1C(=O)NC(C)(C)C	-18	-10	3	33*	-3	7
Cc1ccc(Nc2nc(N)nc(CSC(=S)N3CCOCC3)n2)cc1	-14	-22	1	-16	-6	17
O=C(Nc1nc2c(s1)CCCC2=O)c1cnccn1	11	-11	4	2	-13	49*
COc1ccc(C(=O)NNC(=O)c2ccc3ccccc3c2)cc1	8	·	1	·	·	·
Cc1cc2ccccc2n2c(SCC(=O)N3CCc4ccccc4C3)nnc12	8	26	9	-26	-12	73*
O=c1[nH]c(CSc2ncnc3sccc23)nc2ccccc12	5	-23	-1	-18	-8	13
C1=C(c2ccccc2)CCN(c2ncnc3nc[nH]c23)C1	14	-16	2	0	1	50*
CCc1nnc(NC(=O)CSc2nnc(Cc3cc(=O)[nH]c(=O)[nH]3)n2-c2ccc(OC)cc2)s1	-6	-11	1	12	11	16
COc1cc(SC)ccc1C(=O)Nc1ccncc1	-14	-20	-2	-14	-3	5
CC(C)c1ccc(NC(=O)C2CCCN2S(=O)(=O)c2ccccc2F)cc1 (stereo unspecified)	-10	21	4	-14	·	37*
Cc1ccccc1OCc1nc2ccccc2c(=O)n1/N=C/c1cccc([N+](=O)[O-])c1	15	2	1	-7	-7	12
CC(=O)c1cc(N2CCOCC2)ccc1[N+](=O)[O-]	-6	·	0	·	6	·
COc1ccccc1-c1nnc(NC(=O)c2ccc(S(=O)(=O)N(C)C)cc2)o1	-10	-2	10	-3	14	1
CCn1c(CCNC(=O)c2ccc(Cl)c(Cl)c2)nnc1SCCOc1ccc(OC)cc1	-7	-7	3	-26	-2	41*
CCc1ccc(C(C)NC(=O)Cn2cnc3c(=O)n(C)c(=O)n(C)c32)cc1 (stereo unspecified)	1	-15	38*	-11	-5	2
CCOCCCn1c(=N)c(C(=O)NCCN2CCOCC2)cc2c(=O)n3cccc(C)c3nc21	8	-18	2	-6	-3	57*
Cc1ccc(-c2nc3c4ccccc4ccn3c2Cc2ccsc2)cc1	-10	·	0	·	·	·
CNc1cncc(-c2cccc(C(=O)N(C)C)c2)n1	-1	·	2	·	·	·
SMILES	TAAR1 antagonist	OX1R antag-1	TAAR1 ag	CHO parental Ca	GPR7 antagonist	OX1R antag-2
c1ccc(-[n+]2nc(Nc3cccc4ccccc34)sc2-c2c3ccccc3cc3ccccc23)cc1	·	-18	·	13	·	26
CCNC(=O)N1CCN(c2ccc(N3CCN(C(=O)NCC)[C@@H](C)C3)c(C)c2)[C@@H](C)C1	-9	·	0	·	·	·
O=C(c1ccco1)N1CCN(c2ncnc3c2oc2ccccc23)CC1	10	0	14	-14	-3	74*
COc1ccc(CN2CC[C@H]3C=CC[C@@H](C(=O)NCCc4ccccc4)[C@H]3C2=O)cc1OC	2	20	15	-17	·	70*
COc1cc(/C=N/N2C(=O)CSC2=S)cc(Br)c1O	32	·	62*	·	-3	·
COc1cccc(NC(=O)Cc2nc(-c3ccccc3)sc2-c2ccc(C)cc2)c1	4	-20	5	-16	2	21
COc1ccc(-c2ncn(CCc3ccccc3OC)c2C(C)C)cc1	-1	·	15	·	·	·
Cc1ccccc1NC(=O)Nc1nc(C2CCC(=O)N2)cs1 (stereo unspecified)	3	·	4	·	·	·
CCOC(=O)CC(NC(=O)c1cccc2c1C(=O)N(Cc1cccnc1)C2)c1ccc(OC(C)C)cc1 (stereo unspecified)	39	-16	8	-3	-11	48*
COc1ccc(NC(=O)c2ccc3ccccc3c2)cc1	3	-3	16	42*	14	11
COc1cc(NC(=O)C2CCN(S(=O)(=O)c3cccs3)CC2)cc(OC)c1	-3	17	3	-2	·	51*
Cc1cccc(OCc2nnc(SCC(=O)Nc3ccc(C)c(C)c3)o2)c1	54*	1	5	-11	-10	3
CC(=O)NC1C(=O)N(CCc2ccccc2)c2ccc(Br)cc21 (stereo unspecified)	-22	·	11	·	22	·
Cc1ccc(C(=O)NNC(=O)c2cccc(C)c2)cc1	2	-5	4	5	-13	9
O=C(NCc1ccccc1)C1C(c2ccccc2)=Nc2ccccc2N1C(=O)c1ccncc1 (stereo unspecified)	1	·	2	·	·	·
Cc1nn(-c2ccccc2)c(C)c1/C=N/NC(=O)c1cc(-c2cccc3ccccc23)n[nH]1	33	-19	3	-11	-18	10
CN(C)c1ccc(N=Nc2ccccc2C(=O)OCC(=O)N(C)c2ccccc2)cc1	62*	1	17	34*	-5	21
CCOc1cccc2cc(-c3nnc(NCc4ccco4)s3)c(=O)oc12	25	-1	4	-13	4	46*
